Laboratory results published in PubChem BioAssay.
The source made the active and inactive calls.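 How the source made its calls, unless noted: active means compounds giving at least 50% inhibition in the cell-based MKP-3 phosphatase rescue imaging test; inactive means the rest.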

Legend:
[1] = inhibitors of TNFa-induced NFkB p65 translocation, primary screen, imaging, HUVEC, MLSMR starter and 10KST1 sets (AID 438;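 active means inhibition above 20% together with a positive visual image hit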;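 further: compound added about 3h40 before a 20 min TNFalpha stimulation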;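 on inhibition: signal is the nuclear over cytoplasmic p65 intensity ratio per well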); details: HUVEC TNFa-induced p65 nuclear translocation; cell count: measured here: nuclei count (cytotoxicity indicator), at 2.08 µM; inhibition: at 2 µM, stronger effect = higher value, 0% TNFa-plus-vehicle, 100% no-TNFa wells
[2] = inhibitors of E-selectin induction by TNFa, primary screen, imaging, HUVEC, immunofluorescence, MLSMR starter and 10KST1 sets (AID 487;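 active means visually confirmed hit in the image check and inhibition above 20%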;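 on inhibition: signal is fraction of cell area covered by stained E-selectin grains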;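 on nuclei count: 100% = median nuclei count of all wells on the same plate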); details: HUVEC TNFalpha-induced E-selectin immunofluorescence imaging, at 2 µM; inhibition: stronger effect = higher value; nuclei count: measured here: cell number, toxicity
[3] = DUSP6 inhibitors restoring Erk phosphorylation by chemical complementation, primary imaging in DUSP6-transfected HeLa (AID 609); details: HeLa MKP-3 transfected, phospho-Erk imaging KS statistic, at 10 µM, cells stimulated with TPA for 15 min;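 on inhibition: phospho-Erk level distribution per well compared with pooled transfected vehicle control wells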
[4] = target: Dual specificity protein phosphatase 6 (Homo sapiens) (UniProt Q16828); assay: as above; details: HeLa MKP-3 transfected, phospho-Erk imaging KS statistic; at 10 µM; stronger effect = higher value; cells stimulated with TPA for 15 min
[5] = target: Voltage-gated potassium channel subunit beta-2 (Rattus norvegicus) (UniProt P62483); assay: KvBeta enzyme negative modulators, primary screen, biochemical, NADPH fluorescence (AID 622;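 active means fluorescence slope higher than the sample average by over 3 SD, cut at about -0.22 in these data, passing the limit was not always enough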;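 further: slope of raw intensity against log time taken from 70 to 1610 s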); details: recombinant KvBeta, 4-cyanobenzaldehyde reduction, at 10 µM, stronger effect = higher value
[6] = target: Voltage-gated potassium channel subunit beta-2 (Rattus norvegicus) (UniProt P62483); assay: KvBeta positive modulators, primary screen, biochemical, NADPH fluorescence (AID 623;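 active means NADPH fluorescence slope more negative than the mean of all samples by about 3 SD, 99.7% confidence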;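 further: fluorescence intensity change per second fitted from 20 to 320 s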); details: Recombinant KvBeta, NADPH fluorescence decrease slope, 10 min; at 10 µM; stronger effect = lower value
[7] = target: Alpha-2C adrenergic receptor (Homo sapiens) (UniProt P18825); assay: modulators of alpha2C/GIRK thallium flux, primary screen, cell-based, HEK293 alpha2C/GIRK1/2 (AID 624;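 active means fluorescence slope after compound addition differing from the mean of all screened samples at 99.7% confidence, in either direction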;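 further: slope of fluorescence ratio to pre-addition baseline per second over 15 to 24 s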); details: thallium flux BTC fluorescence, at 10 µM, actives lie on both sides
[8] = inhibitors of larval lipid processing in zebrafish, primary screen, whole organism, PED6 fluorescence, gall bladder and intestine (AID 686;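 active means a full or partial loss of lipid-probe fluorescence in the fish gall bladder, intestine or both, judged by eye; inactive means no fluorescence loss, or compound toxic to the fish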;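 further: larvae 5 to 7 days old with five fish per well; signal comes from phospholipase A2 cleavage of quenched PED6 carried via bile; overnight exposure to compound and PED6 before scoring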); details: Zebrafish larvae PED6 lipid processing, fluorescence scoring; screened at 20 µM (by protocol)
How it was run: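 System: live zebrafish larvae aged 5-7 days, whole organism; measure: graded gall bladder and intestinal fluorescence inhibition per well; incubation: overnight exposure; reagent: ingested quenched lipid PED6 at 100 nM; signal: By-eye fluorescence microscopy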

[9] = inhibitors of Chlamydomonas gravitaxis, primary screen, whole organism, Chlamydomonas reinhardtii, WT vs cilia-less mutant, absorbance, 96-well (AID 463189;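 active means inhibition at or above 50% relative to wild type and mutant plate controls; inactive means inhibition below 50%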;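 further: 0% = wild type cc124 cells in DMSO and 100% = ciliumless bld1 mutant cells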); details: OD600 absorbance, 2 days, at 10 µM, stronger effect = higher value
[10] = measured here: cell density z-score
[11] = measured here: nuclear c-Myc green intensity z-score
[12] = measured here: nuclear pErk red intensity z-score, stronger effect = higher value

Dual specificity protein phosphatase 6 (Homo sapiens), sequence (Q16828 whole entry, looked up): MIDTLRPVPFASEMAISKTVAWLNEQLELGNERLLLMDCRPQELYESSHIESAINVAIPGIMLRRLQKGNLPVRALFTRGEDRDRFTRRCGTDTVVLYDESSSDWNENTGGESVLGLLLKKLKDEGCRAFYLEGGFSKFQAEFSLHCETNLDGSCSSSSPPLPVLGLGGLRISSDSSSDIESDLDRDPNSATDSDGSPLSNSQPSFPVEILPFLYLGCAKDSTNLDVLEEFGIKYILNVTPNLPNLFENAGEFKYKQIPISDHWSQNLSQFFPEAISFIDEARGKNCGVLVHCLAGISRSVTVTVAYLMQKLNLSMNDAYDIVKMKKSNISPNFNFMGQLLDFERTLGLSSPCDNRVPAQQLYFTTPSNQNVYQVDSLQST
Alpha-2C adrenergic receptor (Homo sapiens), sequence (P18825 whole entry, looked up): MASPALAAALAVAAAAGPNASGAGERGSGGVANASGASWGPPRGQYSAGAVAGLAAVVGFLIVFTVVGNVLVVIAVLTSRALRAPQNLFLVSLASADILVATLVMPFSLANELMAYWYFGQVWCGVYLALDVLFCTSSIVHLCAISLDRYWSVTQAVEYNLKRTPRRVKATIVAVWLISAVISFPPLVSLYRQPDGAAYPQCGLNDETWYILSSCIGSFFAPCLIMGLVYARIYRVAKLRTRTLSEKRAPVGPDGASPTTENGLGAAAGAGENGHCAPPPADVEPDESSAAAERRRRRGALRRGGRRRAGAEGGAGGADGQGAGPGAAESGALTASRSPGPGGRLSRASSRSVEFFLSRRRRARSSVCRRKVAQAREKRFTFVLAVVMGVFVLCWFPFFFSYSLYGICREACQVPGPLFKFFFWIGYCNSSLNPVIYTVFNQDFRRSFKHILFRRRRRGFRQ
Voltage-gated potassium channel subunit beta-2 (Rattus norvegicus), sequence (P62483 whole entry, looked up): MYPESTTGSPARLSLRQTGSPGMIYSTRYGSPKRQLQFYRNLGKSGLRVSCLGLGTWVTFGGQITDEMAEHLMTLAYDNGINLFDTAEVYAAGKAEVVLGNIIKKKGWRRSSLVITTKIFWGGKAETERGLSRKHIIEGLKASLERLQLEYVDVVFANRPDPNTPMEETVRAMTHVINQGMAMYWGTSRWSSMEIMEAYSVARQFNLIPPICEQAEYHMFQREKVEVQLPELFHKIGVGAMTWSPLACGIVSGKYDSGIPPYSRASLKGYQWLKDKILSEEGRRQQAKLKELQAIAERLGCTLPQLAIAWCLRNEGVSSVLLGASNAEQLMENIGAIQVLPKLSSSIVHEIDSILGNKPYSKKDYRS

Row | SMILES | cell count [1] | inhibition [1] | inhibition [2] | nuclei count [2] | z-score [3, 10] | z-score [3, 11] | z-score [3, 12] | inhibition [4] | fluorescence slope [5] | NADPH fluorescence slope [6] | slope [7] | outcome [8] | inhibition [9]
1 | COc1ccc(-c2nn3c(C4CCCCC4)nnc3s2)cc1OC | 580 | -19.9% (inactive) | -19.9% (inactive) | 159% | -0.887 | 0.0164 | 0.338 | -18.6% (inactive) | -0.442 (inactive) | -0.000143 (inactive) | 0.00441 (inactive) | inactive | 25.1% (inactive)
2 | COc1ccc(C(=O)c2sc(NC(C)C)nc2N)cc1OC | 327 | -12.2% (inactive) | -16.7% (inactive) | 105% | -0.265 | 0.429 | -0.628 | -11.9% (inactive) | -0.458 (inactive) | -6.7e-06 (inactive) | 0.0049 (inactive) | inactive | -3.2% (inactive)
3 | COc1ccc2c(c1OC)C(=O)N1c3ccccc3C(=O)N(c3ccccc3)C21 (centres undefined) | 475 | -9.6% (inactive) | -84.9% (inactive) | 169% | 0.407 | -0.0149 | -0.273 | 2.46% (inactive) | -0.319 (inactive) | -5.5e-06 (inactive) | 0.00449 (inactive) | inactive | 3.79% (inactive)
4 | CC(=O)c1c(C(C)=O)c(C)n(NC(=O)c2ccncc2)c1C | 557 | 1.2% (inactive) | -2.4% (inactive) | 133% | 1.16 | -1.48 | 0.477 | 5.26% (inactive) | -0.305 (inactive) | 7.7e-06 (inactive) | 0.00487 (inactive) | inactive | 8.61% (inactive)
5 | COCc1[nH]nc2c1C(c1ccnc3ccccc13)C(C#N)=C(N)O2 (centres undefined) | 589 | -5% (inactive) | 26.1% (inactive) | 102% | 0.598 | -2.1 | -0.301 | 29.9% (inactive) | -0.519 (inactive) | -1.8e-05 (inactive) | 0.00587 (inactive) | inactive | 15.7% (inactive)
6 | CCOc1nc(SC(C(C)=O)C(=O)Nc2ccccc2)nc(N(C)C)n1 (centres undefined) | 302 | -20.6% (inactive) | 10.9% (inactive) | 91.5% | 0.486 | -0.655 | -1.33 | 10.5% (inactive) | -0.456 (inactive) | -9.6e-06 (inactive) | 0.00845 (inactive) | inactive | -7.41% (inactive)
7 | O=C(c1nsnc1-c1ccccc1O)N1CCCCC1 | 500 | -8% (inactive) | -58.8% (inactive) | 86.9% | 0.333 | 0.0172 | 0.334 | 17.8% (inactive) | -0.563 (inactive) | -9.1e-06 (inactive) | 0.007 (inactive) | inactive | 24.8% (inactive)
8 | COc1cc(C2C(C#N)=C(N)Oc3cc(C)n(CCN4CCOCC4)c(=O)c32)cc(OC)c1OC (centres undefined) | 388 | 4% (inactive) | -116% (inactive) | 142% | -0.238 | -0.479 | -0.461 | -4.7% (inactive) | -0.468 (inactive) | -4.4e-05 (inactive) | 0.0078 (inactive) | inactive | -6.44% (inactive)
9 | Clc1ccc2[nH]c3c(NCCN4CCOCC4)ncnc3c2c1 | 504 | -25% (inactive) | -70% (inactive) | 154% | -1.3 | 0.291 | 1.3 | -2.47% (inactive) | -0.503 (inactive) | -3.9e-05 (inactive) | 0.00429 (inactive) | inactive | 2.54% (inactive)
10 | O=C(O)c1ccc(OCCn2ccnc2)cc1 | 490 | -6.5% (inactive) | -141% (inactive) | 185% | -0.78 | -1.02 | 1.25 | 26.5% (inactive) | -0.473 (inactive) | -0.000213 (inactive) | 0.00534 (inactive) | inactive | 0.065% (inactive)
11 | Brc1ccc(-c2cnc3n2CCCC3)cc1 | 363 | -4.2% (inactive) | -15.9% (inactive) | 108% | 0.187 | 2.77 | -1.27 | 5.65% (inactive) | -0.46 (inactive) | -0.000301 (inactive) | 0.00468 (inactive) | inactive | 142% (active)
12 | Cc1cc(C(F)(F)F)c(C#N)c(SCC(=O)NC2CC2)n1 | 541 | -11.5% (inactive) | 2.6% (inactive) | 99.8% | 1.52 | -0.242 | -0.534 | 15.5% (inactive) | -0.514 (inactive) | -3.6e-05 (inactive) | 0.0063 (inactive) | inactive | 7.84% (inactive)
13 | COCCNc1cc(C)c(C#N)c2nc3ccccc3n12 | 564 | 2.6% (inactive) | -78.8% (inactive) | 108% | -2.44 | 1.04 | -1.31 | 13.9% (inactive) | -0.383 (inactive) | 1.2e-06 (inactive) | 0.00535 (inactive) | inactive | -12.3% (inactive)
